Consider 8 compounds from ChEMBL document CHEMBL1140972, “Synthesis and structure-activity relationship of 3-phenylquinoxaline 1,4-di-N-oxide derivatives as antimalarial agents” (Eur J Med Chem, 2008).

One may read the IC50 as the midpoint of a concentration-inhibition curve. A higher IC50 goes with a need for much substance.

Series [1] concerns Plasmodium falciparum. Briefly: Antimalarial activity after 48 hrs against chloroquine-resistant Plasmodium falciparum K1 by [3H]hypoxanthine uptake. The class given is functional, organism-based. The gist of the method: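 Asynchronous P. falciparum K1 culture (65-75% ring stage, 0.5% parasitemia; chloroquine, pyrimethamine, cycloguanil resistant) at 2.5% hematocrit in RPMI 1640 with 0.5% Albumax II, glucose, L-glutamine, 5 µM hypoxanthine. Triplicate 3-fold dilutions 10.0–0.0412 µg/mL, DMSO ≤0.01% final, 37 °C, 5% CO2. [3H]-hypoxanthine (0.2 µCi/well) added at 24 h, incorporation counted after further 24 h. IC50 by curve fit, 2–3 experiments.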

Series [2] is described as follows: Selectivity index, ratio of IC50 for human KB cells to IC50 for chloroquine-resistant Plasmodium falciparum K1. In kind it is toxicity, cell-based. Particulars: read-out: Ratio IC50. The gist of the method: (§1)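 KB IC50 divided by the parasite IC50 (K1 or 3D7). KB cells seeded at 4×10^4 cells/mL in RPMI 1640 with 10% heat-inactivated FCS and grown 24 h. Triplicate dilution series then added for 72 h. AlamarBlue for 2–4 h, fluorescence ex 530/em 585 nm, IC50 by curve fit. Podophyllotoxin as positive control.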

For series [3], the system named is Plasmodium falciparum. Briefly: Antimalarial activity after 48 hrs against chloroquine-sensitive Plasmodium falciparum 3D7 by [3H]hypoxanthine uptake. The class given is functional, organism-based. The gist of the method: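 Asynchronous culture (65-75% rings, 0.5% parasitemia, 2.5% final hematocrit) in RPMI 1640 with 0.5% Albumax II, 0.2% glucose, 0.03% L-glutamine and 5 µM hypoxanthine. Triplicate wells with a 3-fold series of 10.0–0.0412 µg/mL; final DMSO ≤0.01%. 37 °C, 5% CO2: 24 h, then 0.2 µCi/well [3H]hypoxanthine for a further 24 h. Frozen, harvested, scintillation-counted. IC50 from curve fit; mean of 2–3 experiments.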

Series [4] in a line: Resistant index, ratio of IC50 for chloroquine-resistant Plasmodium falciparum K1 to IC50 for chloroquine-sensitive Plasmodium falciparum 3D7. In kind it is functional. The gist of the method: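 IC50 against K1 divided by IC50 against 3D7 (drug-sensitive NF54 clone). Both from [3H]-hypoxanthine incorporation over 48 h: asynchronous cultures at 0.5% parasitemia, 2.5% hematocrit, 3-fold dilutions 10.0–0.0412 µg/mL in triplicate. Label added at 24 h. Means of 2–3 independent experiments.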

The subject of series [5] is KB. Briefly: Cytotoxicity against human KB cells after 48 hrs by alamar blue assay. The class given is cell-based. Background: The colour change of resazurin is a common sign of viable cells or microbes.
A short description of series [6]: Selectivity index, ratio of IC50 for human KB cells to IC50 for chloroquine-sensitive Plasmodium falciparum 3D7. Particulars: read-out: Ratio IC50. In kind it is toxicity, cell-based. The gist of the method:
as §1

Consider `N#Cc1c(-c2ccc(F)cc2)[n+]([O-])c2ccc(C(F)(F)F)cc2[n+]1[O-]`, for which the IC50 in series [1] came to 520 nM; in series [3], 660 nM; in series [5], 2850 nM. Besides, the selectivity ratio in series [2] is 5.48; in series [6] it was 4.32. Also, the Ratio IC50 in series [4] was 0.79.
As for `COc1ccc2c(c1)[n+]([O-])c(C#N)c(-c1ccc(OC(F)(F)F)cc1)[n+]2[O-]`, the half-maximal inhibitory concentration (IC50) in series [1] worked out at 1250 nM; in series [3] it was 930 nM; in series [5], 8250 nM. The selectivity ratio was found to be 6.58 in series [2] and 8.87 in series [6]. The Ratio IC50 in series [4] was found to be 1.35.
Regarding `Cc1ccc2c(c1)[n+]([O-])c(C#N)c(-c1ccc(F)cc1)[n+]2[O-]`, the results for the concentration for half-maximal inhibition (IC50) in series [1], in series [3] and in series [5] were 370 nM, 880 nM and 11200 nM, respectively. Besides, the results for the selectivity ratio in series [2] and in series [6] were 30.4 and 12.7, respectively. Further, the Ratio IC50 in series [4] was 0.42.
Turning to `Cc1cc2c(cc1C)[n+]([O-])c(-c1ccc(F)cc1)c(C#N)[n+]2[O-]`, the IC50 was 930 nM in series [1], 1260 nM in series [3] and 18800 nM in series [5]. In addition, the selectivity ratio in series [2] is 20.4; in series [6], 14.9. In addition, the Ratio IC50 in series [4] was 0.73.
For the compound `N#Cc1c(-c2ccc(Cl)cc2)[n+]([O-])c2ccc(C(F)(F)F)cc2[n+]1[O-]`, the values for the concentration for half-maximal inhibition (IC50) in series [1], in series [3] and in series [5] were 1770 nM, 1560 nM and 2760 nM, respectively. Further, the results for the selectivity ratio in series [2] and in series [6] were 1.56 and 1.77, respectively. Further, the Ratio IC50 in series [4] turned out to be 1.13.
For `Cc1ccc2c(c1)[n+]([O-])c(C#N)c(-c1ccccc1)[n+]2[O-]`, the results for the IC50 in series [1], in series [3] and in series [5] were 740 nM, 1550 nM and 11600 nM, respectively. For the same compound, the selectivity ratio in series [2] was determined as 15.8; in series [6] it was 7.52. The Ratio IC50 in series [4] was determined as 0.48.
On to `N#Cc1c(-c2ccc(Cl)cc2)[n+]([O-])c2ccccc2[n+]1[O-]`, for which the IC50 in series [1] was 410 nM; in series [3], 1010 nM; in series [5] it was 9730 nM. In addition, the selectivity ratio in series [2] stood at 23.6; in series [6], 9.63. The Ratio IC50 in series [4] amounted to 0.41.
Consider `Cc1ccc2c(c1)[n+]([O-])c(C#N)c(-c1ccc(Cl)cc1)[n+]2[O-]`, for which the figures for the IC50 in series [1], in series [3] and in series [5] were 190 nM, 480 nM and 9250 nM, respectively. For the same compound, the results for the selectivity ratio in series [2] and in series [6] were 49.5 and 19.3, respectively. Moreover, the Ratio IC50 in series [4] stood at 0.39.
